Assay results: ChEMBL document CHEMBL2046281, “Pre-steady state kinetic analysis of cyclobutyl derivatives of 2'-deoxyadenosine 5'-triphosphate as inhibitors of HIV-1 reverse transcriptase” (Bioorg Med Chem Lett, 2012)

What was measured:
[1] = biological target: Human immunodeficiency virus type 1 reverse transcriptase (Human immunodeficiency virus 1) (UniProt Q72547); assay: Binding affinity to wild type HIV1 reverse transcriptase assessed as compound incorporation in presence of 50 nM primer template and 10 mM MgCl2 by pre-steady state kinetics study
Outline: (§1)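 Pre-steady-state single-nucleotide incorporation by HIV-1 RT (wild type or K65R), 250 nM active-site enzyme, elongating a radiolabeled DNA/DNA primer-template (50 nM) that carries the primer binding site and its complementary sequence. Reactions contained 10 mM MgCl2 and varied nucleotide concentrations. kpol and Kd were derived, and incorporation efficiency was reported in s-1 µM-1.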

[2] = biological target: Human immunodeficiency virus type 1 reverse transcriptase (Human immunodeficiency virus 1, UniProt Q72547); assay: Binding affinity to wild type HIV1 reverse transcriptase by pre-steady state kinetics study
Outline: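 Pre-steady-state single-nucleotide incorporation by wild-type HIV-1 RT (250 nM active sites) into a radiolabeled DNA/DNA primer-template (50 nM) carrying the primer binding site and its complementary sequence. Reactions contained 10 mM MgCl2 and varied nucleotide concentrations. kpol and Kd were taken from the primer elongation data.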

[3] = biological target: Human immunodeficiency virus type 1 reverse transcriptase (Human immunodeficiency virus 1) (UniProt Q72547); assay: Inhibition of wild type HIV1 reverse transcriptase assessed as compound incorporation efficiency in presence of 50 nM primer template and 10 mM MgCl2 by pre-steady state kinetics study; outline: as §1
[4] = biological target: Human immunodeficiency virus type 1 reverse transcriptase (Human immunodeficiency virus 1) (UniProt Q72547); assay: Discrimination index, ratio of incorporation efficiency of dATP to incorporation efficiency of compound for wild type HIV1 reverse transcriptase
[5] = system: Human immunodeficiency virus type 1 reverse transcriptase (Human immunodeficiency virus 1), Q72547 [K65R]; assay: Inhibition of HIV1 reverse transcriptase K65R mutant assessed as compound incorporation efficiency in presence of 50 nM primer template and 10 mM MgCl2 by pre-steady state kinetics study; outline: as §1
[6] = biological target: Human immunodeficiency virus type 1 reverse transcriptase (Human immunodeficiency virus 1, UniProt Q72547, K65R); assay: Binding affinity to HIV1 reverse transcriptase K65R mutant by pre-steady state kinetics study; outline: as §1
[7] = system: Human immunodeficiency virus type 1 reverse transcriptase (Human immunodeficiency virus 1), Q72547 [K65R]; assay: Binding affinity to HIV1 reverse transcriptase K65R mutant assessed as compound incorporation in presence of 50 nM primer template and 10 mM MgCl2 by pre-steady state kinetics study; outline: as §1
[8] = system: Human immunodeficiency virus type 1 reverse transcriptase (Human immunodeficiency virus 1), Q72547 [K65R]; assay: Discrimination index, ratio of incorporation efficiency of dATP to incorporation efficiency of compound for wild type HIV1 reverse transcriptase K65R mutant

Row | SMILES | K [1] | Kd [2] | Activity [3] | Ratio [4] | Activity [5] | Kd [6] | K [7] | Ratio [8]
1 | Nc1ncnc2c1ncn2[C@@H]1C[C@H](COP(=O)(O)OP(=O)(O)OP(=O)(O)O)[C@H]1F | 0.13 s⁻¹ | 25.5 µM | 0.0052 s⁻¹ µM⁻¹ | 519 |  |  |  | 
2 | Nc1ncnc2c1ncn2[C@H]1C[C@@H](OCP(=O)(O)OP(=O)(O)OP(=O)(O)O)C1 | 1.3 s⁻¹ | 6.5 µM | 0.21 s⁻¹ µM⁻¹ | 13 | 0.015 s⁻¹ µM⁻¹ | 4.7 µM | 0.07 s⁻¹ | 41
3 | NC1=Nc2ncnc3c2c(cn3[C@H]2C[C@@H](COP(=O)(O)OP(=O)(O)OP(=O)(O)O)C2)C=C1 | 0.16 s⁻¹ | 22.4 µM | 0.007 s⁻¹ µM⁻¹ | 386 |  |  |  | 
4 | C[C@H](Cn1cnc2c(N)ncnc21)OCP(=O)(O)OP(=O)(O)OP(=O)(O)O | 0.79 s⁻¹ | 16.5 µM | 0.048 s⁻¹ µM⁻¹ | 56 | 0.005 s⁻¹ µM⁻¹ | 29.1 µM | 0.15 s⁻¹ | 122
5 | Nc1ncnc2c1ncn2[C@H]1C[C@H](O)[C@@H](COP(=O)(O)OP(=O)(O)OP(=O)(O)O)O1 | 12.3 s⁻¹ | 4.6 µM | 2.7 s⁻¹ µM⁻¹ |  | 0.61 s⁻¹ µM⁻¹ | 6.6 µM | 4 s⁻¹ | 
6 | Nc1ncnc2c1ncn2[C@H]1C[C@@H](COP(=O)(O)OP(=O)(O)OP(=O)(O)O)C1 | 0.23 s⁻¹ | 20.4 µM | 0.011 s⁻¹ µM⁻¹ | 245 |  |  |  | 
